{
  "source": "paper PMC3508427",
  "about": "(The British journal of nutrition, 2009)",
  "key": {"[1]": {"settings": "cited from earlier work"}, "[2]": {"assay": "Plasma pharmacokinetics of total flavanones", "assay_type": "in vivo, human", "settings": "fruit or juice", "summary_of_the_method": "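Randomised cross-over in twenty volunteers on a flavonoid-avoidance diet, given single orange juice (300 g) or fruit portions. Drinking withheld 1·5 h and eating 4 h. Heparinised blood taken at 15, 30, 45 min and 1–48 h, centrifuged, and ascorbate added (final 1 mM). Plasma (pH 5·0) hydrolysed with β-glucuronidase and sulfatase for 2 h at 37°C. Total naringenin and hesperetin measured by C18 SPE and reversed-phase HPLC.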"}, "[3]": {"assay_type": "in vivo, human", "settings": "orange juice, n 129, linear model", "summary_of_the_method": "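Extended cohort of 129 subjects given a single 300 g orange juice dose. Urine collected as 24 h fractions: the day before, then for 48 h after, into bottles holding 1 g ascorbic acid. Volumes recorded. Urine (pH 5·0) hydrolysed with β-glucuronidase (10 000 units) and sulfatase (1000 units) for 2 h at 37°C, with galangin as internal standard. Measured by C18 SPE and HPLC, expressed as % of flavanone dose.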"}, "[4]": {"settings": "cited from earlier work", "remark": "listed apart in the source"}},
  "data": [
    {"smiles": "C[C@@H]1O[C@@H](OC[C@H]2O[C@@H](Oc3c(-c4ccc(O)c(O)c4)oc4cc(O)cc(O)c4c3=O)[C@H](O)[C@@H](O)[C@@H]2O)[C@H](O)[C@H](O)[C@H]1O", "note": "[rutin, quercetin rutinoside]", "values": [
      {"measurement": "time to peak plasma concentration", "setting": "[1]", "value": "about 6 h"}
    ]},
    {"smiles": "COc1ccc([C@@H]2CC(=O)c3c(O)cc(O)cc3O2)cc1O", "note": "[hesperetin]", "values": [
      {"measurement": "time of major peak in plasma profile", "setting": "[2]", "value": "about 6 h"},
      {"measurement": "decrease in urinary excretion between the ages of 20 and 80 years", "setting": "[3]", "value": 4, "unit": "%"}
    ]},
    {"smiles": "OC[C@H]1O[C@@H](Oc2cc3c(O)cc(O)cc3[o+]c2-c2ccc(O)cc2)[C@H](O)[C@@H](O)[C@@H]1O", "note": "[pelargondin-3-glucoside]", "values": [
      {"measurement": "time to peak plasma concentration", "setting": "[1]", "value": "about 1 h"}
    ]},
    {"smiles": "O=C1C[C@@H](c2ccc(O)cc2)Oc2cc(O)cc(O)c21", "note": "[naringenin]", "values": [
      {"measurement": "time of major peak in plasma profile", "setting": "[2]", "value": "about 6 h"}
    ]},
    {"smiles": "COc1ccc([C@@H]2CC(=O)c3c(O)cc(O[C@@H]4O[C@H](CO[C@@H]5O[C@@H](C)[C@H](O)[C@@H](O)[C@H]5O)[C@@H](O)[C@H](O)[C@H]4O)cc3O2)cc1O", "note": "[hesperidin, 7-O-rutinoside of hesperetin]", "values": [
      {"measurement": "mean urinary yield", "setting": "[4]", "value": "> 8", "unit": "%"},
      {"measurement": "time to peak plasma concentration", "setting": "[1]", "value": "about 6 h"}
    ]},
    {"smiles": "C[C@@H]1O[C@@H](O[C@H]2[C@H](Oc3cc(O)c4c(c3)O[C@H](c3ccc(O)cc3)CC4=O)O[C@H](CO)[C@@H](O)[C@@H]2O)[C@H](O)[C@H](O)[C@H]1O", "note": "[naringin]", "values": [
      {"measurement": "mean urinary yield", "setting": "[4]", "value": "> 8", "unit": "%"},
      {"measurement": "time to peak plasma concentration", "setting": "[1]", "value": "about 6 h"}
    ]}
  ]
}
